Data on eleven molecules can be found in ChEMBL document CHEMBL4627351, “Synthesis, biological evaluation and structure-activity relationships of 5-arylidene tetramic acids with antibacterial activity against methicillin-resistant Staphylococcus aureus” (Bioorg Med Chem Lett, 2020).

The term MIC denotes the smallest concentration in the dilution series that meets the test's criterion for growth inhibition. The term CC50 denotes the concentration giving 50% cytotoxicity. A higher CC50 goes with better tolerance by the cells. As a reminder, the inhibition is the relative decrease from the control value, in per cent.

The test system of one data set is Erythrocyte. Put plainly: Hemolytic activity against human RBC. The format is ADME, cell-based.
The subject of data set [1] is Staphylococcus aureus. Put plainly: Antibacterial activity against methicillin-resistant Staphylococcus aureus ATCC 43300 assessed as reduction in bacterial growth by CLSI protocol based broth microdilution method. The data set is classed as functional. The method, boiled down:
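Dose-response broth assay in duplicate, 8 points from 0.25 to 32 µg/mL, against MRSA ATCC 43300, with a positive antibiotic control. MIC is the lowest concentration giving full growth inhibition, per CLSI guidelines.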
A general note: In broth dilution the organism is exposed to a series of concentrations in liquid medium.

Data set [2] in a line: Cytotoxicity against human HEK293 cells. The data set is classed as cell-based.
Data set [3] concerns Staphylococcus aureus. Put plainly: Antibacterial activity against methicillin-resistant Staphylococcus aureus ATCC 43300 assessed as reduction in bacterial growth at 32 ug/ml by CLSI protocol based broth microdilution method relative to control. The format is functional. The method, boiled down:
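Primary single-concentration broth screen at 32 µg/mL in duplicate (n = 2) against MRSA ATCC 43300. Mean % growth inhibition was calculated relative to growth and media controls.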

Each structure is given as a SMILES string. Values after ≈ are worked out from the molar mass of the structure shown.

As for `CCCCCCCCCC(=O)C1=C(O)/C(=C/c2ccccc2)N(C(C)=O)C1=O`, in the data set on Erythrocyte, the HC10 is 20.4 µg/mL. In addition, the MIC in the data set with Staphylococcus aureus [1] was found to be 4 µg/mL (≈ 10.4 µM). Besides, the CC50 in data set [2] was > 32 µg/mL.
`CCCCCCCC(=O)C1=C(O)/C(=C/c2ccccc2)N(C(C)=O)C1=O`: the HC10 in the data set with Erythrocyte is > 32 µg/mL. Moreover, the MIC in the data set on Staphylococcus aureus [1] turned out to be 4 µg/mL (≈ 11.3 µM). Further, the CC50 in data set [2] is > 32 µg/mL.
Regarding `CCCCCCCCCCCCCC(=O)C1=C(O)/C(=C/c2ccccc2)N(C(C)=O)C1=O`, the HC10 with Erythrocyte is > 32 µg/mL. In the data set with Staphylococcus aureus [1], the minimal inhibitory concentration (MIC) is 4 µg/mL (≈ 9.1 µM). In addition, in data set [2], the cytotoxic concentration (CC50) is > 32 µg/mL.
In the case of `CCCCCCCCCCCCCCCC(=O)C1=C(O)/C(=C/c2ccccc2)N(C(C)=O)C1=O`, the HC10 with Erythrocyte was > 32 µg/mL. Further, the MIC in the data set with Staphylococcus aureus [1] amounted to 4 µg/mL (≈ 8.55 µM). Besides, the CC50 in data set [2] was > 32 µg/mL.
Take `CC(=O)C1=C(O)/C(=C/c2ccc(Cl)cc2)N(C(C)=O)C1=O`: the inhibition at 32 µg/mL with Staphylococcus aureus [3] was determined as 45.1%.
In the case of `CCCC(=O)C1=C(O)/C(=C/c2ccc(OC)cc2)N(C(C)=O)C1=O`, the HC10 in the data set on Erythrocyte is > 32 µg/mL. In addition, in the data set with Staphylococcus aureus [1], the MIC stood at 32 µg/mL (≈ 97.2 µM). In addition, the CC50 in data set [2] is > 32 µg/mL. Moreover, in the data set with Staphylococcus aureus [3], the inhibition at 32 µg/mL lay within 73.1 to 99.2%.
Turning to `CC(=O)C1=C(O)/C(=C/c2ccc(C(F)(F)F)cc2)N(C(C)=O)C1=O`, in the data set with Erythrocyte, the HC10 was > 32 µg/mL. Also, in the data set with Staphylococcus aureus [1], the minimum inhibitory concentration (MIC) was > 32 µg/mL. The CC50 in data set [2] was > 32 µg/mL. Moreover, the inhibition at 32 µg/mL in the data set with Staphylococcus aureus [3] came out at 61.7%.
Turning to `CC(=O)N1C(=O)C(C(=O)c2ccccc2)=C(O)/C1=C/c1ccccc1`, the inhibition at 32 µg/mL with Staphylococcus aureus [3] lay in the range of 73.1 to 99.2%.
Same read-out and setting: to `CC(=O)C1=C(O)/C(=C/c2ccc([N+](=O)[O-])cc2)N(C(C)=O)C1=O` belongs 38.6%.
Turning to `CC(=O)C1=C(O)/C(=C/c2ccccc2)N(C(C)=O)C1=O`, in the data set with Erythrocyte, the HC10 was > 32 µg/mL. Besides, the MIC in the data set on Staphylococcus aureus [1] is > 32 µg/mL. Besides, in data set [2], the CC50 is > 32 µg/mL. The inhibition at 32 µg/mL with Staphylococcus aureus [3] was in the range of 22.9 to 25.5%.
Regarding `CCCC(=O)C1=C(O)/C(=C/c2ccccc2)N(C(C)=O)C1=O`, the HC10 in the data set with Erythrocyte was > 32 µg/mL. The minimum inhibitory concentration (MIC) in the data set with Staphylococcus aureus [1] was determined as 32 µg/mL (≈ 107 µM). The 50% cytotoxic concentration (CC50) in data set [2] is > 32 µg/mL. Also, in the data set with Staphylococcus aureus [3], the inhibition at 32 µg/mL is 73.1 to 99.2%.
